The full list was thinned out, with hits kept by preference.
INS-1E ATP HTS – INS-1E beta cell protection from cytokine death. AID 488910. protection from cytokine-induced ATP loss, % at 10 µM. 0.1% of 20,000 active. INS-1E cytokine-induced death, ATP luminescence, 48 h; normalised: neutral wells 0, positive control 100;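 active = mean replicate protection from cytokine-induced ATP loss at least 50% and at least 75% of replicates each reaching 50%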
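Test system: INS-1E rat cells | Quantity: 8000 cells per well | Medium: Phenol-red-free RPMI with 5% fetal bovine serum | Reagent: Cytokine cocktail of IFN-γ, TNF-α and IL-1β | Doses: One compound concentration, pin transfer | Timing: 48 h co-treatment, 10 min post-lysis read | Technique: Luminescent ATP assay (CellTiter-Glo)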
T cruzi HTS – blocks T. cruzi growth inside host cells. intracellular Trypanosoma cruzi in host cells, plate reader. activity score (inhibition), % at 5.01 µM. 4.9% of 22,000 active. AID 651903; in the data active = activity score above about 55%;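 also: parasites and compound incubated about four days before reading; 0% = median of neutral control wells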
YB-1 expr inh – YB-1 expression inhibition; U2OS, qRT-PCR YB-1 vs CDIP delta delta Cp, 16 h; hits give high values; zero = DMSO, each unit about twofold; delta delta Cp (YB-1 minus CDIP) (concentration not given with the values); 0.37% of 30,000 active; AID 434959;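 active = delta delta Cp rounded down to an integer at or above 3, about 3 SD of DMSO wells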;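 also: higher means less YB-1 transcript or more CDIP transcript relative to DMSO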
Numbers without * were called inactive; ? = inconclusive; . = no result shown.

SMILES	INS-1E ATP HTS	T cruzi HTS	YB-1 expr inh
CC[C@H](C)C(=O)O[C@H]1CCC=C2C=C[C@H](C)C(CCC3C[C@@H](O)CC(=O)O3)[C@H]21 (stereo partly drawn)	.	.	0.0269
C[C@@H]1CN([C@H](C)CO)C(=O)Cc2cc(NC(=O)Nc3ccc(C(F)(F)F)cc3)ccc2O[C@H]1CN(C)Cc1ccncc1	15.8	-9.9	0.137
C[C@H](CO)N1C[C@H](C)[C@@H](CN(C)S(=O)(=O)c2ccccc2)Oc2c(NC(=O)Nc3ccccc3)cccc2C1=O	-4.0	60.9*	0.231
Cc1cc(C(=O)CSc2ncnc3sc4c(c23)CCCC4)c(C)n1Cc1ccco1	.	.	-0.202
C[C@@H]1CCCCO[C@H](CN(C)C(=O)Nc2ccc(C(F)(F)F)cc2)[C@@H](C)CN([C@H](C)CO)C(=O)c2cc(NC(=O)c3ccccc3)ccc2O1	-7.8	58.6*	0.389
O=C(CCCCCCC(=O)Nc1ccccc1O)N=NC=C1C=CN(O)C=C1	3.4	1.0	-0.0614
COc1cc(CCC(=O)N2CCC=CC2=O)cc(OC)c1OC	.	.	0.172
Cc1ccc(S(=O)(=O)N(C)C[C@@H]2Oc3ccc(NC(=O)Nc4ccc(C(F)(F)F)cc4)cc3CC(=O)N([C@H](C)CO)C[C@@H]2C)cc1	-31.7	?	0.552
COC(=O)CCCCCCC(=O)N/N=C/c1cccc(Oc2ccccc2)c1	2.8	-6.0	-0.103
C[C@@H]1CCCCO[C@@H](CN(C)C(=O)Nc2ccccc2)[C@@H](C)CN([C@H](C)CO)C(=O)c2cc(NC(=O)c3ccccc3)ccc2O1	-7.8	-8.9	-12.6
C[C@@H](O)[C@@H](O)[C@@H](O)C/C=N/NC(=O)c1cccc(C(=O)NO)c1	4.9	-11.7	-0.273
COc1ccc(S(=O)(=O)Nc2ccc3c(c2)CC(=O)N([C@@H](C)CO)C[C@@H](C)[C@@H](CN(C)S(=O)(=O)c2ccc(F)cc2)O3)cc1	-8.0	63.5*	0.224
COc1ccc(NC(=O)Nc2ccc3c(c2)CC(=O)N([C@@H](C)CO)C[C@H](C)[C@@H](CN(C)Cc2ccc(C(=O)Nc4ccccc4N)cc2)O3)cc1	-6.3	62.7*	-0.0447
C[C@@H]1CN([C@@H](C)CO)C(=O)c2cc(NC(=O)Nc3ccc(C(F)(F)F)cc3)ccc2O[C@@H]1CN(C)C(=O)Nc1ccc(F)cc1	-48.7	57.9*	-0.436
COc1ccc(NC(=O)Nc2ccc3c(c2)C(=O)N([C@H](C)CO)C[C@H](C)[C@H](CN(C)Cc2ccc(C(=O)Nc4ccccc4N)cc2)O3)cc1	-8.7	17.3	0.0932
COc1cc(NC(=O)Cc2ccc(F)cc2)cc(S(=O)(=O)c2ccc(Cl)cc2)c1	.	.	-0.404
C[C@H](CO)N1C[C@H](C)[C@H](CN(C)Cc2ccncc2)Oc2ccc(NC(=O)Nc3ccc(C(F)(F)F)cc3)cc2CC1=O	-19.2	61.0*	0.0906
COc1cc([C@H]2OC[C@H]3[C@@H]2CO[C@H]3c2cc(OC)c(OC)c(OC)c2)cc(OC)c1OC	.	.	0.123
O=C(N/N=C/c1cn(Cc2ccccc2)c2ccccc12)c1ccccc1O	-10.3	-25.9	0.215
C[C@H]1CN([C@@H](C)CO)C(=O)c2cc(NC(=O)Nc3ccc(F)cc3)ccc2O[C@H]1CN(C)Cc1ccncc1	-12.4	12.8	0.291
C[C@@H]1CCCCO[C@H](CN(C)C(=O)Nc2ccc3c(c2)OCO3)[C@@H](C)CN([C@H](C)CO)C(=O)c2cc(NC(=O)Nc3ccc4c(c3)OCO4)ccc2O1	2.5	-0.9	-0.0488
Cc1noc(C)c1NC(=O)Nc1ccc2c(c1)C(=O)N([C@H](C)CO)C[C@H](C)[C@@H](CN(C)Cc1ccc(Cl)c(Cl)c1)OCCCC[C@@H](C)O2	3.5	-8.7	6.11*
C[C@@H]1CN([C@H](C)CO)C(=O)c2cccc(NC(=O)Nc3ccc(C(F)(F)F)cc3)c2O[C@H]1CN(C)C(=O)Nc1ccc2c(c1)OCO2	-56.4	66.4*	0.00445
C[C@H](CO)N1C[C@H](C)[C@H](CN(C)C)Oc2c(NC(=O)Nc3ccc(C(F)(F)F)cc3)cccc2C1=O	-5.1	81.0*	-0.37
COc1ccc(NC(=O)Nc2ccc3c(c2)CC(=O)N([C@@H](C)CO)C[C@H](C)[C@@H](CN(C)Cc2ccc(Oc4ccccc4)cc2)O3)cc1	-39.6	62.5*	0.393
SMILES	INS-1E ATP HTS	T cruzi HTS	YB-1 expr inh
CCCCCCC/C=N/NC(=O)CCCCCCC(=O)O	-1.5	-7.0	0.0495
COC(=O)CCCCCCC(=O)N/N=C/c1ccc2c(c1)Cc1ccccc1-2	-2.2	25.9	0.438
O=C(NO)c1ccc(C(=O)N/N=C/c2ccc3c(c2)OCCO3)cc1	-5.8	-4.2	-0.203
C[C@H](CO)N1C[C@H](C)[C@H](CN(C)C)Oc2ncc(-c3ccccc3)cc2C1=O	.	63.1*	-0.0534
Cc1ccsc1/C=N\NC(=O)CCCCCC(=O)NO	118.0*	2.9	-0.166
C[C@H](CO)N1C[C@H](C)[C@H](CN(C)Cc2ccc(-c3ccccc3)cc2)Oc2ccc(NS(=O)(=O)c3ccc(Cl)cc3)cc2C1=O	-3.3	56.3*	-0.181
C[C@H]1CN([C@@H](C)CO)C(=O)c2cc(NC(=O)Nc3cccc4ccccc34)ccc2O[C@H]1CN(C)Cc1ccc(C(F)(F)F)cc1	.	4.7	0.155
CC1=CC(c2ccoc2)c2c(oc(N)c(C#N)c2=O)S1 (stereo not drawn)	.	.	0.014
O=C1N(C2CCCCC2)C(=NC2CCCCC2)SC12CC2	.	.	0.45
C[C@H]1CN([C@@H](C)CO)C(=O)Cc2cc(NS(=O)(=O)c3ccccc3)ccc2O[C@@H]1CN(C)S(=O)(=O)c1ccc(Cl)cc1	5.9	4.5	-0.256
CC(C)NC(=O)Nc1ccc2c(c1)CC(=O)N([C@H](C)CO)C[C@H](C)[C@H](CN(C)Cc1ccc(C(F)(F)F)cc1)O2	5.0	16.6	-0.201
C[C@@H]1CCCCO[C@H](CN(C)C(=O)Nc2ccc(F)cc2)[C@@H](C)CN([C@H](C)CO)C(=O)c2cc(NC(=O)Nc3ccc(C(F)(F)F)cc3)ccc2O1	-31.7	62.2*	-0.104
CN1C(=O)[C@@]2(Cc3ccccc3)SSS[C@]1(CO)C(=O)N2C	.	.	-0.556
CCn1c2ccccc2c2cc(/C=N/NC(=O)c3ccccc3O)ccc21	-3.4	16.7	0.223
C[C@H]1CN([C@@H](C)CO)C(=O)c2cc(NC(=O)Nc3ccc(C(F)(F)F)cc3)ccc2O[C@@H]1CN(C)C(=O)Nc1ccc(F)cc1	1.7	-3.4	0.0733
O=C(CCSc1ccccc1)NC12CC3CC(CC(C3)C1)C2	.	.	-0.107
